Source: ChEMBL document CHEMBL2384906, “Biological activity, design, synthesis and structure activity relationship of some novel derivatives of curcumin containing sulfonamides” (Eur J Med Chem, 2013)
Values after ≈ are worked out from the molar mass of the structure shown. Active and inactive are the calls of the source. The rule behind the calls is not given here.

What was measured:
[1] = system: Salmonella typhi; experiment: Antimicrobial activity against Salmonella typhi ATCC 23564 assessed as diameter of inhibition zone at 20 uM after 24 hrs by Kirby -Baur disc diffusion method; type: functional; settings: Salmonella enterica subsp. enterica serovar Typhi
[2] = system: Pseudomonas aeruginosa; experiment: Antimicrobial activity against Pseudomonas aeruginosa ATCC 15499 after 24 hrs by broth micro serial dilution method; type: functional; settings: ATCC 15499, 24 h
Summary of the method: (§1)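 This was broth microdilution in autoclaved Mueller-Hinton broth. 150 µL of compound per well was serially diluted […], and 50 µL of test organism was added. Plates were incubated 24 h at 37 °C and optical density was read.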

[3] = system: HCT-116; experiment: Cytotoxicity against human HCT116 cells after 24 hrs by MTT assay; type: functional, cell-based
Summary of the method: (§2)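 The MTT assay seeded 5 × 10⁴ cells per well and grew them 24 h in RPMI 1640 with compound at 2.5–200 µM. Medium without cells was the blank and adriamycin the positive control. MTT was added for 4 h at 37 °C, formazan was solubilised, and absorbance was read at 570 nm. IC50 is the concentration that cuts viability 50% against untreated cells.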

[4] = system: Aspergillus flavus; experiment: Antifungal activity against Aspergillus flavus MTCC 1021 assessed as zone of inhibition at 80 uM after 48 hrs by disc diffusion method; type: functional
Summary of the method: (§3)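 Spores from 4-day potato dextrose agar cultures, suspended in sterile water at 1.5 × 10⁵ CFU/mL. 0.2 mL was spread on potato dextrose agar. 5 mm filter-paper discs soaked with test compound were laid on the lawn. Incubation was 48 h at 28 °C, then the inhibition zone was measured in mm. Fluconazole was the positive control and acetone the negative control.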

[5] = system: Trichoderma viride; experiment: Antifungal activity against Trichoderma viride MTCC 1107 after 48 hrs; type: functional; settings: MTCC 1107, 48 h
[6] = system: Escherichia coli; experiment: Antimicrobial activity against Escherichia coli ATCC 35218 assessed as diameter of inhibition zone at 20 uM after 24 hrs by Kirby -Baur disc diffusion method; type: functional
Summary of the method: (§4)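 Kirby-Bauer disc diffusion was used. Acetone stocks (160 µM) were serially doubled down to 80, 40 and 20 µM. 4 µL of each went onto 5 mm sterile paper discs, which were dried 30 min at 50 °C. Inoculum was 1.5 × 10⁸ CFU/mL diluted to 3 × 10² CFU/mL, and 50 µL was spread on Mueller-Hinton agar. After 24 h at 37 °C the inhibition-zone diameter was measured. Ciprofloxacin served as positive control.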

[7] = system: Salmonella typhi; experiment: Antimicrobial activity against Salmonella typhi ATCC 23564 assessed as diameter of inhibition zone at 80 uM after 24 hrs by Kirby -Baur disc diffusion method; type: functional, Salmonella enterica subsp. enterica serovar Typhi; settings: Salmonella enterica, ATCC 23564, 24 h; read-out: DIZ
[8] = system: Escherichia coli; experiment: Antimicrobial activity against Escherichia coli ATCC 35218 assessed as diameter of inhibition zone at 40 uM after 24 hrs by Kirby -Baur disc diffusion method; type: functional; summary of the method: as §4
[9] = system: Curvularia lunata; experiment: Antifungal activity against Curvularia lunata MTCC 581 assessed as zone of inhibition at 80 uM after 48 hrs by disc diffusion method; type: functional; settings: MTCC 581, 48 h, read-out: IZ; summary of the method: as §3
[10] = system: HepG2; experiment: Cytotoxicity against human HepG2 cells after 24 hrs by MTT assay; type: functional, cell-based; summary of the method: as §2
[11] = system: Pseudomonas aeruginosa; experiment: Antimicrobial activity against Pseudomonas aeruginosa ATCC 15499 assessed as diameter of inhibition zone at 80 uM after 24 hrs by Kirby -Baur disc diffusion method; type: functional; summary of the method: as §4
[12] = system: Curvularia lunata; experiment: Antifungal activity against Curvularia lunata MTCC 581 assessed as zone of inhibition at 20 uM after 48 hrs by disc diffusion method; type: functional; summary of the method: as §3
[13] = system: Trichoderma viride; experiment: Antifungal activity against Trichoderma viride MTCC 1107 assessed as zone of inhibition at 20 uM after 48 hrs by disc diffusion method; type: functional; summary of the method: as §3
[14] = system: Staphylococcus aureus; experiment: Antimicrobial activity against Staphylococcus aureus ATCC 11632 assessed as diameter of inhibition zone at 80 uM after 24 hrs by Kirby -Baur disc diffusion method; type: functional; summary of the method: as §4
[15] = system: Bacillus cereus; experiment: Antimicrobial activity against Bacillus cereus MTCC 7350 assessed as diameter of inhibition zone at 80 uM after 24 hrs by Kirby -Baur disc diffusion method; type: functional; summary of the method: as §4
[16] = system: Trichoderma viride; experiment: Antifungal activity against Trichoderma viride MTCC 1107 assessed as zone of inhibition at 40 uM after 48 hrs by disc diffusion method; type: functional; settings: MTCC 1107, 48 h, read-out: IZ; summary of the method: as §3
[17] = system: Curvularia lunata; experiment: Antifungal activity against Curvularia lunata MTCC 581 after 48 hrs; type: functional; settings: MTCC 581, 48 h
[18] = system: Trichoderma viride; experiment: Antifungal activity against Trichoderma viride MTCC 1107 assessed as zone of inhibition at 80 uM after 48 hrs by disc diffusion method; type: functional; settings: MTCC 1107, 48 h, read-out: IZ; summary of the method: as §3
[19] = system: Aspergillus flavus; experiment: Antifungal activity against Aspergillus flavus MTCC 1021 after 48 hrs; type: functional
[20] = system: QG-56; experiment: Cytotoxicity against human QG56 cells after 24 hrs by MTT assay; type: functional, cell-based; summary of the method: as §2
[21] = system: Mus musculus; experiment: Antiinflammatory activity in mouse assessed as inhibition of carrageenan-induced increase in paw volume at 200 mg/kg administered 1 hr prior to carrageenan challenge measured after 3 hrs relative to control; type: functional
Summary of the method: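 Mice were fasted 2 h and placed in groups of five. Controls received saline i.p. Phenylbutazone was given at 100 mg/kg i.p., curcumin at 200 mg/kg i.p., and derivatives at 200 mg/kg. After 1 h, 0.1 mL of 1% carrageenan in saline was injected subplantar into the right hind paw. Paw volume was followed by plethysmometer for 3 h, and % inhibition was calculated as (Vc − Vt)/Vc × 100.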

[22] = system: Bacillus cereus; experiment: Antimicrobial activity against Bacillus cereus MTCC 7350 after 24 hrs by broth micro serial dilution method; type: functional; summary of the method: as §1
[23] = system: Aspergillus niger; experiment: Antifungal activity against Aspergillus niger MTCC 1108 assessed as zone of inhibition at 80 uM after 48 hrs by disc diffusion method; type: functional; summary of the method: as §3
[24] = system: Escherichia coli; experiment: Antimicrobial activity against Escherichia coli ATCC 35218 after 24 hrs by broth micro serial dilution method; type: functional; settings: ATCC 35218, 24 h; summary of the method: as §1
[25] = system: Salmonella typhi; experiment: Antimicrobial activity against Salmonella typhi ATCC 23564 assessed as diameter of inhibition zone at 40 uM after 24 hrs by Kirby -Baur disc diffusion method; type: functional
[26] = system: Salmonella typhi; experiment: Antimicrobial activity against Salmonella typhi ATCC 23564 after 24 hrs by broth micro serial dilution method; type: functional, Salmonella enterica subsp. enterica serovar Typhi; settings: Salmonella enterica, ATCC 23564, 24 h
[27] = system: Curvularia lunata; experiment: Antifungal activity against Curvularia lunata MTCC 581 assessed as zone of inhibition at 40 uM after 48 hrs by disc diffusion method; type: functional; settings: MTCC 581, 48 h, read-out: IZ; summary of the method: as §3
[28] = system: Staphylococcus aureus; experiment: Antimicrobial activity against Staphylococcus aureus ATCC 11632 after 24 hrs by broth micro serial dilution method; type: functional; summary of the method: as §1
[29] = system: HeLa; experiment: Cytotoxicity against human HeLa cells after 24 hrs by MTT assay; type: functional, cell-based; summary of the method: as §2
[30] = system: Escherichia coli; experiment: Antimicrobial activity against Escherichia coli ATCC 35218 assessed as diameter of inhibition zone at 80 uM after 24 hrs by Kirby -Baur disc diffusion method; type: functional; settings: ATCC 35218, 24 h, read-out: DIZ; summary of the method: as §4
[31] = system: Aspergillus niger; experiment: Antifungal activity against Aspergillus niger MTCC 1108 after 48 hrs; type: functional
[32] = ATCC 35218, 24 h, read-out: DIZ

Row | SMILES | diameter of the inhibition zone (DIZ) [1] | MIC [2] [µM] | IC50 [3] | inhibition zone (IZ) [4] | MIC [5] [µM] | zone of inhibition at 80 µM [7] [mm] | zone of inhibition at 80 µM [9] [mm] | IC50 [10] | diameter of the inhibition zone (DIZ) [11] | diameter of the inhibition zone (DIZ) [14] | diameter of the inhibition zone (DIZ) [15] | zone of inhibition at 40 µM [16] [mm] | MIC [17] [µM] | zone of inhibition at 80 µM [18] [mm] | IC50 [20] | inhibition in vivo at 200 mg/kg [21] [%] | MIC [22] | inhibition zone (IZ) [23] | MIC [24] [µM] | MIC [26] [µM] | further results
1 | COc1cc(/C=C/c2nn(-c3ccccc3)c(/C=C/c3ccc(O)c(OC)c3)c2/N=N/c2ccc(S(=O)(=O)Nc3ccccn3)cc2)ccc1O | inactive | > 80 | Not Active | inactive | 40 (≈ 28 µg/mL) | 9 | 17 | Not Active | inactive | inactive | inactive | 13 | 40 (≈ 28 µg/mL) | 17 | 100 µM | 20.9 | inactive | inactive | > 80 | > 80 | zone of inhibition at 20 µM [6, 32]: 7 mm; zone of inhibition at 40 µM [8, 32]: 9 mm; zone of inhibition at 20 µM ([12]; MTCC 581, 48 h, read-out: IZ): 10 mm; zone of inhibition at 20 µM ([13]; MTCC 1107, 48 h, read-out: IZ): 10 mm; MIC [19]: inactive; diameter of the inhibition zone (DIZ) ([25]; Salmonella enterica subsp. enterica serovar Typhi): inactive; zone of inhibition at 40 µM [27]: 13 mm; MIC [28]: inactive; IC50 [29]: 50 µM; zone of inhibition at 80 µM [30]: 10 mm; MIC [31]: inactive
2 | COc1cc(/C=C/c2noc(/C=C/c3ccc(O)c(OC)c3)c2/N=N/c2ccc(S(=O)(=O)Nc3ccccn3)cc2)ccc1O | inactive | > 80 | Not Active | inactive | 80 (≈ 50.1 µg/mL) | 15 | 12 | Not Active | inactive | inactive | inactive | 10 | > 80 | 12 | Not Active | 27.4 | inactive | inactive | > 80 | 80 (≈ 50.1 µg/mL) | diameter of the inhibition zone (DIZ) [6]: inactive; diameter of the inhibition zone (DIZ) [8]: inactive; inhibition zone (IZ) [12]: inactive; inhibition zone (IZ) [13]: inactive; MIC ([19]; MTCC 1021, 48 h): > 80 µM; zone of inhibition at 40 µM ([25]; Salmonella enterica, ATCC 23564, 24 h, read-out: DIZ): 9 mm; zone of inhibition at 40 µM [27]: 10 mm; MIC [28]: inactive; IC50 [29]: Not Active; zone of inhibition at 80 µM [30]: 10 mm; MIC [31]: inactive
